Converted amounts (≈) assume the structure as drawn. The source made the active and inactive calls. The calls are words filed in the database; no cut-off is given here.
What was measured:
[1] = molecular target: Glucose-6-phosphate 1-dehydrogenase (Homo sapiens, UniProt P11413); assay: Inhibition of human glucose-6-phosphate dehydrogenase after 90 mins by resazurin/diaphorasecoupled assay
Outline: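 Dose response with a top final concentration of […] and 0.8% final DMSO, in 50 mM Tris pH 7.5, 0.005% Tween 20 and 1 mg/mL BSA. The enzyme solution held 0.05 μg/mL hG6PD. The substrate solution held 0.64 mM G6P, 12 μM NADP+, 6.6 mM MgCl2, 2 U/mL diaphorase and 0.28 mM resazurin.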

[2] = molecular target: T1, Glucose-6-phosphate 1-dehydrogenase (Plasmodium falciparum, UniProt Q25856); assay: Inhibition of Plasmodium falciparum glucose-6-phosphate dehydrogenase after 45 mins by orthogonal assay
T1 sequence (Q25856 whole entry): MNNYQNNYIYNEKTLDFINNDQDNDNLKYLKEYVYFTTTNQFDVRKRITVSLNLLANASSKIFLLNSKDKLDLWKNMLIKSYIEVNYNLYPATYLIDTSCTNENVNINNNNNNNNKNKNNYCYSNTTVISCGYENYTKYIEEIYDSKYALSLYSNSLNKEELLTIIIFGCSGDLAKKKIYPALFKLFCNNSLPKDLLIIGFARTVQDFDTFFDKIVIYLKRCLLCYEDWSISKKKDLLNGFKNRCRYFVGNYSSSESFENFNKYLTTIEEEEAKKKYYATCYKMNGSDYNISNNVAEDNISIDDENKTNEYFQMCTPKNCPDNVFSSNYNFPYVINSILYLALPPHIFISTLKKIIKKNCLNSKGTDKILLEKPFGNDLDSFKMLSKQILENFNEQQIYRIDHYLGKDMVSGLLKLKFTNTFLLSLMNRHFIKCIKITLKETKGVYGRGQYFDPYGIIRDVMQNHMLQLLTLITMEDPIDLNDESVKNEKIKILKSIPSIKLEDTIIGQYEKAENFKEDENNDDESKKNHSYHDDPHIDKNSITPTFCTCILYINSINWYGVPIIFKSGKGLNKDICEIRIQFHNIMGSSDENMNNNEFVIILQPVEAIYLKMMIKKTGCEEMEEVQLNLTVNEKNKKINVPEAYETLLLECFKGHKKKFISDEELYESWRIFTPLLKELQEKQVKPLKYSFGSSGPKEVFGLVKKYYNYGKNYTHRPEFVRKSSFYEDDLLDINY
Outline: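 Direct NADPH read without coupling: PfGluPho (0.4 μg/mL enzyme solution) in 50 mM Tris pH 7.5, 0.005% Tween 20, 1 mg/mL BSA; substrate 40 μM G6P, 6 μM NADP+, 6.6 mM MgCl2.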

[3] = molecular target: T1, Glucose-6-phosphate 1-dehydrogenase; assay: Inhibition of Plasmodium falciparum glucose-6-phosphate dehydrogenase after 2 hrs by resazurin/diaphorasecoupled assay
[4] = test system: Liver microsomes; assay: Stability in human liver microsomes assessed as compound remaining after 1 hr; assay type: ADME, Microsome
[5] = Permeability of the compound at donor pH 5 by PAMPA; assay type: ADME
[6] = test system: Hepatocyte; assay: Toxicity against Fa2N-4 immortalized human hepatocytes; assay type: cell-based; details: read-out: LC50 (the source's name)
[7] = test system: Plasma; assay: Plasma protein binding in mouse at 10 uM; assay type: ADME, cell-free
[8] = test system: Plasma; assay: Plasma protein binding in mouse at 1 uM; assay type: ADME, cell-free
[9] = Blood brain barrier permeability of the compound at pH 7.4 by PAMPA; assay type: ADME
[10] = test system: Plasma; assay: Plasma protein binding in human at 10 uM; assay type: ADME, cell-free
[11] = Aqueous solubility in PBS buffer at pH 7.4; assay type: physicochemical
[12] = test system: Plasma; assay: Stability in human plasma assessed as compound remaining after 3 hrs; assay type: ADME, cell-free
[13] = Aqueous solubility in pION's buffer at pH 7.4; assay type: physicochemical
[14] = test system: Plasmodium falciparum; assay: Antimalarial activity against chloroquine-sensitive Plasmodium falciparum 3D7 cells assessed as Plasmodium falciparum growth inhibition after 72 hrs by isotopic drug sensitivity assay; assay type: functional, organism-based; details: 3D7, 72 h
Outline: (§1)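 Infected RBCs plated at 0.25% parasitemia (>70% rings), 1.25% hematocrit, hypoxanthine-free medium; serial compound concentrations, chloroquine control. 48 h incubation, then 0.5 μCi 3H-hypoxanthine for another 24 h. Cells harvested on glass fibre filters, radioactivity counted as growth measure. IC50 by non-linear regression; run twice, each in triplicate.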

[15] = test system: Plasmodium falciparum; assay: Antimalarial activity against chloroquine-resistant Plasmodium falciparum Dd2 cells assessed as Plasmodium falciparum growth inhibition after 72 hrs by isotopic drug sensitivity assay; assay type: functional, organism-based; details: Dd2, 72 h; outline: as §1
[16] = test system: Liver; assay: Stability in mouse liver microsomes assessed as compound remaining after 1 hr; assay type: ADME, Microsome
[17] = test system: Plasmodium falciparum; assay: Competitive inhibition of Plasmodium falciparum glucose-6-phosphate dehydrogenase-6-phosphogluconolactonase using glucose-6-phosphate as substrate by Lineweaver-Burk plot analysis
Outline: (§2)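 PfGluPho at 0.2 μg/mL final, with 0.005% Tween 20, 3.3 mM MgCl2, 1 mM TCEP and 0.05 M Tris. G6P was varied at 5 μM NADP+; NADP+ was varied at 25 μM G6P. Compound was titrated at the same time. NADPH fluorescence (ex340/em460) was followed for 10 min and initial slopes taken. Lineweaver-Burk plots gave Km and Vmax, and α came from a rate equation.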

[18] = Aqueous solubility in pION's buffer at pH 6.2; assay type: physicochemical
[19] = Permeability of the compound at donor pH 7.4 by PAMPA; assay type: ADME
[20] = test system: Plasmodium falciparum; assay: Mixed type inhibition of Plasmodium falciparum glucose-6-phosphate dehydrogenase-6-phosphogluconolactonase using NADP+ as substrate by Lineweaver-Burk plot analysis; outline: as §2
[21] = Aqueous solubility in pION's buffer at pH 5; assay type: physicochemical
[22] = Permeability of the compound at donor pH 6.2 by PAMPA; assay type: ADME
[23] = test system: Plasma; assay: Stability in mouse plasma assessed as compound remaining after 3 hrs; assay type: ADME, cell-free
[24] = test system: Plasma; assay: Plasma protein binding in human at 1 uM; assay type: ADME, cell-free
[25] = Drug degradation in PBS buffer assessed as compound depletion at pH 7.4 after 24 hrs by RP-LCMS analysis in presence of glutathione; assay type: physicochemical; details: PBS buffer with glutathione, read-out: Drug metabolism
Outline: (§3)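 Compound from a 1 mM DMSO stock, final 10 μM with 1% DMSO, in PBS pH 7.4 with 5 equivalents glutathione (from a 10 mM PBS stock), shaken in capped glass vials at 23 °C. Aliquots were analysed by RP-HPLC-MS on a C18 column at 0, 0.5, 1, 2, 4, 6, 18 and […]. Percent remaining versus 0 h was taken from peak AUC.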

[26] = Drug degradation in PBS buffer assessed as compound depletion at pH 7.4 after 30 mins by RP-LCMS analysis in presence of glutathione; assay type: physicochemical; details: pH 7.4, 0.5 h; outline: as §3
[27] = Chemical stability in PBS buffer at pH 7.4 at 10 uM up to 18 hrs by RP-LCMS analysis in presence of glutathione; assay type: physicochemical; details: pH 7.4, 18 h; outline: as §3

Sequence of Glucose-6-phosphate 1-dehydrogenase (Homo sapiens, UniProt P11413) (P11413 whole entry): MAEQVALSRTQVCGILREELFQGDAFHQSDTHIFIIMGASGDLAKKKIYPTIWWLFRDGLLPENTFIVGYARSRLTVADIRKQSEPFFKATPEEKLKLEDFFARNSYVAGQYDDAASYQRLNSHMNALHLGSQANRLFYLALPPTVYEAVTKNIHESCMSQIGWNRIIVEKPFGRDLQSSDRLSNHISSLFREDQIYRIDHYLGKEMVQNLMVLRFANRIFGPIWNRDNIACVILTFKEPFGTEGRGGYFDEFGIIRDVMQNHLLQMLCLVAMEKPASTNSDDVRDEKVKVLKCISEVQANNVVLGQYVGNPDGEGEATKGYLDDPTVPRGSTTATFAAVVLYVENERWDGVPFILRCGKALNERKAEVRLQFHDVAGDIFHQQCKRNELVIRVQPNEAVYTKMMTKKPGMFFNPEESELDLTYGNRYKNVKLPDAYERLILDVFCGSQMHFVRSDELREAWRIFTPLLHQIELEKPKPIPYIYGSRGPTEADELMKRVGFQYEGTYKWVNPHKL

## O=C1Nc2cc(C(=O)NCCN3CCOCC3)ccc2S/C1=C\c1ccccc1F
[1]
  IC50: > 80 µM
[2]
  IC50: > 80 µM
[3]
  IC50: > 80 µM

## O=C1Nc2cc(C(=O)NCCN3CCCCCC3)ccc2S/C1=C\c1ccccc1Cl
[1]
  IC50: > 80 µM
[2]
  IC50: > 80 µM
[3]
  IC50: 40.9 µM

## CCN1CCCC1CNC(=O)c1ccc2c(c1)NC(=O)/C(=C/c1cccc3ccccc13)S2 (stereo not given)
[1]
  IC50: > 80 µM
[2]
  IC50: 4.2 µM
[3]
  IC50: 4.28 µM

## O=C1Nc2cc(C(=O)NCCN3CCCCC3)ccc2S/C1=C\c1ccccc1F
[1]
  IC50: > 80 µM
[2]
  IC50: 24 µM
[3]
  IC50: 21.6 µM

## CCN1CCC[C@H]1CNC(=O)c1ccc2c(c1)NC(=O)/C(=C/c1ccccc1F)S2
[1]
  IC50: > 80 µM
[2]
  IC50: 4.7 µM
[3]
  IC50: 6.6 µM

## COc1ccc(/C=C2\Sc3ccc(C(=O)NCCN4CCCCCC4)cc3NC2=O)cc1
[1]
  IC50: > 80 µM
[2]
  IC50: > 80 µM
[3]
  IC50: > 80 µM

## CCN1CCCC1CNC(=O)c1ccc2c(c1)NC(=O)/C(=C/c1ccc3ccccc3c1)S2 (stereo not given)
[1]
  IC50: > 80 µM
[2]
  IC50: 2.88 µM
[3]
  IC50: 2.39 µM

## COc1cccc(/C=C2\Sc3ccc(C(=O)NCCN4CCCCCC4)cc3NC2=O)c1
[1]
  IC50: > 80 µM
[2]
  IC50: 58.5 µM
[3]
  IC50: > 80 µM

## CCN(CC)CCNC(=O)c1ccc2c(c1)NC(=O)/C(=C/c1ccccc1F)S2 (stereo in doubt; 21)
[1]
  IC50: > 80 µM
[2]
  IC50: 9.4 µM
[3]
  IC50: 7.4 µM

## NC1CCN(C(=O)c2ccc3c(c2)NC(=O)/C(=C/c2ccccc2F)S3)C1 (stereo not given)
[1]
  IC50: > 80 µM
[2]
  IC50: 35 µM
[3]
  IC50: 45 µM

## CCCN(CCC)CCNC(=O)c1ccc2c(c1)NC(=O)/C(=C/c1ccccc1)S2
[1]
  IC50: > 80 µM
[2]
  IC50: 27.2 µM
[3]
  IC50: > 80 µM

## CN(C)CCNC(=O)c1ccc2c(c1)NC(=O)/C(=C/c1cccc(Cl)c1)S2
[1]
  IC50: > 80 µM
[2]
  IC50: 43.6 µM
[3]
  IC50: 60 µM

## O=C1Nc2cc(C(=O)NCc3ccccc3)ccc2S/C1=C\c1ccccc1F
[1]
  IC50: > 80 µM
[2]
  IC50: > 80 µM
[3]
  IC50: > 80 µM

## CN1CCCC1CCNC(=O)c1ccc2c(c1)NC(=O)/C(=C/c1ccccc1F)S2 (stereo not given)
[1]
  IC50: > 80 µM
[2]
  IC50: 45.2 µM
[3]
  IC50: 22.7 µM

## COc1ccc(/C=C2\Sc3ccc(C(=O)NCCN4CCCC4)cc3NC2=O)cc1
[1]
  IC50: > 80 µM
[2]
  IC50: > 80 µM
[3]
  IC50: 49.7 µM

## CCN1CCC[C@@H]1CNC(=O)c1ccc2c(c1)NC(=O)/C(=C/c1ccccc1F)S2
[4]
  Stability: 60.53%
[5]
  permeability: 29 ×10⁻⁶ cm/s
[6]
  CC50: > 50 µM
[7]
  PPB: 98.34%
[8]
  PPB: 98.95%
[1]
  IC50: > 80 µM
[9]
  permeability: 233 ×10⁻⁶ cm/s
[10]
  PPB: 97.98%
[11]
  solubility: 166 µM (≈ 70.6 µg/mL)
[12]
  Stability: 90.98%
[2]
  IC50: 1.9 µM
[13]
  solubility: 69 µM (≈ 29.4 µg/mL)
[14]
  IC50: 2.34 µM
[3]
  IC50: 0.9 µM
[15]
  IC50: 3.71 µM
[16]
  Stability: 37.57%
[17]
  inhibition: Active
[18]
  solubility: > 296 µM
[19]
  permeability: 806 ×10⁻⁶ cm/s
[20]
  inhibition: Active
[21]
  solubility: > 296 µM
[22]
  permeability: 737 ×10⁻⁶ cm/s
[23]
  Stability: 80.84%
[24]
  PPB: 98.39%

## CCN(CC)CCNC(=O)c1ccc2c(c1)NC(=O)/C(=C/c1ccccc1)S2
[1]
  IC50: > 80 µM
[2]
  IC50: 18.4 µM
[3]
  IC50: 8.8 µM

## O=C1Nc2cc(C(=O)NCCN3CCCC3)ccc2S/C1=C\c1ccccc1Cl
[1]
  IC50: > 80 µM
[2]
  IC50: > 80 µM
[3]
  IC50: 11.1 µM

## C=C(CC)C(=O)c1ccc(OCC(=O)O)c(Cl)c1Cl [ETHACRYNIC ACID]
[25]
  degraded at 24 h: 97%
[26]
  Drug metabolism: Active
[27]
  Stability: Stable

## O=C1Nc2cc(C(=O)NCCCN3CCCC3)ccc2S/C1=C\c1ccccc1
[1]
  IC50: > 80 µM
[2]
  IC50: 22.3 µM
[3]
  IC50: 9.3 µM

## COc1ccc(/C=C2\Sc3ccc(C(=O)NCCN(C)C)cc3NC2=O)cc1
[1]
  IC50: > 80 µM
[2]
  IC50: > 80 µM
[3]
  IC50: > 80 µM

## CCN1CCCC1CNC(=O)c1ccc2c(c1)NC(=O)/C(=C/c1ccccc1F)S2 (racemic)
[1]
  IC50: > 80 µM
[2]
  IC50: 1.37 µM
[3]
  IC50: 1.75 µM

## O=C1Nc2cc(C(=O)NCCN3CCCCCC3)ccc2S/C1=C\c1ccccc1F
[1]
  IC50: > 80 µM
[2]
  IC50: 11 µM
[3]
  IC50: 46.6 µM
